Assay results taken from the RNAGym collection of RNA variant scans (doi:10.1126/science.aae0568).
Variants at the floor of the assay were thinned out.

B1: tRNA (parent)
chain: GUUCCGUUGGCGUAAUGGUAACGCGUCUCCCUCCUAAGGAGAAGACUGCGGGUUCGAGUCCCGUACGGAACG

Variants of: B1
Experiment: yeast fitness relative to wild type (ratio to wild type); higher = fitter; tRNA-Arg(CCU), competitive growth, 37 C, YPD
In short: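 For this measurement, the tRNA-Arg(CCU) gene was varied by chemical synthesis at a 3% per-site mutation rate across 69 sites, and each variant was placed at the native genomic locus in Saccharomyces cerevisiae. The pooled strains went through a 24-hour competition in YPD at 37°C in six parallel replicates, with amplicons from start and end populations read by 100-nucleotide paired-end sequencing. Darwinian fitness relative to wild type followed from the change in each genotype's frequency. Genotypes needed ≥ 100 starting reads, and estimates < 0.5 were set to 0.5.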

Row | Variant | yeast fitness
1 | C11A U16C A21G | ≤ 0.5
2 | C11A C31G A69U | ≤ 0.5
3 | C11A C55U G63A | ≤ 0.5
4 | C11A A21C G25C C34A A36U G44A | ≤ 0.5
5 | C11A C60G A65U | ≤ 0.5
6 | C11A C22U U54C | ≤ 0.5
7 | G10C G68U | 0.693
8 | C11A G12A C66A | ≤ 0.5
9 | C11A U16C G18C A45C A57C G68C | 0.546
10 | C11A A15C C24G C34A | ≤ 0.5
11 | C11A C22A C29G | 0.545
12 | C11A U16C A21G G68A | ≤ 0.5
13 | G10C G51C C61U | ≤ 0.5
14 | C11A A57U | ≤ 0.5
15 | C11A A57C | 0.675
16 | G10C U35G A43C U47C C55U C62U A69C | ≤ 0.5
17 | C11A U16C C27G G48C | ≤ 0.5
18 | G10C U26A C34G | ≤ 0.5
19 | C11A G48A | 0.642
20 | G10C G56C | 0.553
21 | C11A A43U U64C | ≤ 0.5
22 | C11A C34U U53C A69C | ≤ 0.5
23 | C11A A43U C66U | ≤ 0.5
24 | C11A U47G | 0.542

Row | Variant | yeast fitness
25 | C11A A14C | 0.683
26 | G10C U16A C30U U64A | ≤ 0.5
27 | C11A A36G G56C | ≤ 0.5
28 | C11A U47G U64C | 0.531
29 | C11A C29U C33U U54C | ≤ 0.5
30 | C11A C22G A45C G50A | 0.741
31 | C11A A20C A21G U47C G56C U64C G68C | ≤ 0.5
32 | C11A C22U C55A | ≤ 0.5
33 | C11A G23C C49G | ≤ 0.5
34 | C11A U13C C49U U54C C61G C66U | 0.64
35 | C11A A14C C34A A36G | ≤ 0.5
36 | G10C U64A | 0.671
37 | G10C U19C C33G | 0.769
38 | C11A C61U A70C | ≤ 0.5
39 | C11A U13C C27A | ≤ 0.5
40 | C11A G17C A21U | ≤ 0.5
41 | G10C U16A A65G | ≤ 0.5
42 | C11A C24G C30U C31U C61U G67C | ≤ 0.5
43 | C11A G51C C66G | 0.713
44 | C11A A21U C55U | 0.788
45 | C11A G23C A42U | ≤ 0.5
46 | C11A C49U G68A | ≤ 0.5
47 | C11A C30G A45U C60A C62U | ≤ 0.5
48 | C11A C62G | 0.552

Row | Variant | yeast fitness
49 | G10U A15U C31G G50C U59C C62U | ≤ 0.5
50 | C11A A21G C34G G38C C62G A69C | ≤ 0.5
51 | C11A U19G A36G | 0.521
52 | C11A A43G A65C | 0.501
53 | C11A G41A A45U C55A | ≤ 0.5
54 | C11A G56A C66G | 0.533
55 | C11A C29A | ≤ 0.5
56 | C11A A20C U28C A37U A40C G48A | ≤ 0.5
57 | C11A A21G C62G C66U | ≤ 0.5
58 | C11A C55A C66A | ≤ 0.5
59 | G10C U26G C27G U32A A40U | ≤ 0.5
60 | C11A U59C C66U A70C | ≤ 0.5
61 | C11A G38A U53A G63A G68A | 0.635
62 | C11A A42U A69U | ≤ 0.5
63 | C11A U35G | 0.514
64 | C11A A15G A40G C49U C60A C61A | ≤ 0.5
65 | C11A A21G C34U A37G C62A | ≤ 0.5
66 | C11A G12A U16A G23C | ≤ 0.5
67 | C11A U16C A21G C55A | ≤ 0.5
68 | C11A C31A G44C A65C | ≤ 0.5
69 | C11A U19C C60U | ≤ 0.5
70 | C11A C55A | ≤ 0.5
71 | C11A C55U | 0.514
72 | C11A U35A C61U G67A | ≤ 0.5

Row | Variant | yeast fitness
73 | G10C G50A U59A G67C | ≤ 0.5
74 | G10C U26A C49U A65U | 0.553
75 | C11A U13G G51A | ≤ 0.5
76 | C11A G68A | 0.583
77 | C11A C29G G44A G56C C62A G67C | ≤ 0.5
78 | C11A A21G C55G C62A | ≤ 0.5
79 | C11A A20U C22U G67C | ≤ 0.5
80 | G10U | 0.887
81 | G10C U26A C27U C31G A42U U47A U53C | 0.721
82 | C11A U13C G23C U32G C34A | ≤ 0.5
83 | C11A G18A C49A C62G | ≤ 0.5
84 | C11A C55G A69C | ≤ 0.5
85 | G10U G17A G25C C29A G52A | ≤ 0.5
86 | G10C U19A A37C | 0.502
87 | C11A C33U C62U A69C | ≤ 0.5
88 | C11A A21U U54G A65C | ≤ 0.5
89 | C11A A21C U53A C62U | ≤ 0.5
90 | C11A U16C G18C A45C A57C | ≤ 0.5
91 | C11A U59C C61A C62U | ≤ 0.5
92 | C11A A15U A21U A36C A37U C55U | ≤ 0.5
93 | C11A A21G C22G A37G | ≤ 0.5
94 | C11A A21C C31A C46G | ≤ 0.5
95 | C11A A15G C22U C29A A43U A45G | ≤ 0.5
96 | C11A C24U C34U G58C C62G G67A | 0.544

Row | Variant | yeast fitness
97 | C11A A42C C46G C60A | ≤ 0.5
98 | G10C U19A C29G C34U | ≤ 0.5
99 | G10C U47C | 0.695
100 | G10C U47G | ≤ 0.5
101 | C11A G67A A70G | 0.562
102 | G10C U28A | 0.59
103 | C11A C31U A37C G51C C55G | ≤ 0.5
104 | C11A C29G C60U G67A A69U | ≤ 0.5
105 | C11A C29G C66U | 0.525
106 | C11A G50C C61A A69G | ≤ 0.5
107 | C11A U26G | 0.599
108 | G10C U26A C33U U53C A70C | 0.724
109 | C11A G17A C33U | ≤ 0.5
110 | C11A U19G A36G C49U U54C A69C | ≤ 0.5
111 | G10C U16G C31A U32G A57U | ≤ 0.5
112 | G10C U35G | ≤ 0.5
113 | C11A U59A | 0.629
114 | G10C G51C | 0.535
115 | C11A | 0.676
116 | G10C U19A C30G A40C G67C | ≤ 0.5
117 | C11A C27U G44U | ≤ 0.5
118 | C11A C22G C29G C61U C62A A70G | ≤ 0.5
119 | C11A C29A A37U | ≤ 0.5
120 | G10U A43G C46U | ≤ 0.5

Row | Variant | yeast fitness
121 | C11A G25C C29U A65C A70U | 0.541
122 | C11A A21G C31G A36U A65U | ≤ 0.5
123 | C11A C31U U53A A65U | ≤ 0.5
124 | C11A A20U C29U C33G | 0.578
125 | G10C G44A A70U | ≤ 0.5
126 | C11A G38A U53A | 0.543
127 | G10C U19G C62G | ≤ 0.5
128 | C11A C22U U26G A40U G48C | 0.537
129 | C11A C46U U53A G63C | ≤ 0.5
130 | C11A A21C U28A C55U C62U G67C | ≤ 0.5
131 | C11A A15G C22U C29A A43U A45G A57U | ≤ 0.5
132 | C11A C24U G67C A70G | ≤ 0.5
133 | C11A U16C C31U A69U | ≤ 0.5
134 | C11A G17A C33U A70C | ≤ 0.5
135 | C11A A42C G51A | 0.73
136 | C11A A43G U54C A65C | ≤ 0.5
137 | C11A G25C C34G C46A A70G | ≤ 0.5
138 | C11A U16C U32G G48A C49G C55A | ≤ 0.5
139 | C11A C22U G39C U47A | ≤ 0.5
140 | C11A C27G C55U | ≤ 0.5
141 | C11A G12A C29U G48A G50A | ≤ 0.5
142 | G10C U32C C66G | ≤ 0.5
143 | C11A C24G | 0.52
144 | C11A C33A G68A | 0.557

Row | Variant | yeast fitness
145 | C11A U59C A69U | 0.573
146 | C11A G44C | 0.59
147 | C11A G50C | ≤ 0.5
148 | C11A A20U U47C C60G | ≤ 0.5
149 | C11A A43U C49U | 0.548
150 | C11A C29A U35A A65G | ≤ 0.5
151 | C11A G41A G67U G68C | 0.567
152 | G10C U26A C33U U53C | 0.576
153 | G10C U26C A45G U53C A65C | ≤ 0.5
154 | C11A G39A C62A | ≤ 0.5
155 | C11A C33G A43C G68A | 0.61
156 | G10C U26C | 0.673
157 | C11A U16C | 0.644
158 | C11A A14G U19G A43C U53A | ≤ 0.5
159 | C11A G25C C29U U54C A65C A70U | ≤ 0.5
160 | C11A C31G A42U C62A C66U A69U | ≤ 0.5
161 | C11A C49A | ≤ 0.5
162 | C11A A36C A42G C49A | ≤ 0.5
163 | G10C U13A | 0.549
164 | C11A A45U G50U U54C U64A | ≤ 0.5
165 | C11A U32A A70U | ≤ 0.5
166 | C11A U19G A36G U54C C66U A69C | ≤ 0.5
167 | C11A G23C U32G C34A | ≤ 0.5
